Assay [1] concerns the target Tyrosine-protein kinase Yes (Homo sapiens) (UniProt P07947). Description: Inhibition of YES1 assessed as residual activity at 0.1 uM by Cherenkov counting relative to control in presence of 20 uM ATP. In a few lines: (§1)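 Single-concentration screen at 0.1 μM in a 76-kinase panel. ATP for each kinase was set near its Km for ATP. Residual activity is given as a percentage of control assays without compound, mean of n = 3 ± SD.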

The target of assay [2] is Serine/threonine-protein kinase N2 (Homo sapiens) (UniProt Q16513). Description: Inhibition of PRK2 assessed as residual activity at 0.1 uM by Cherenkov counting relative to control in presence of 5 uM ATP. In a few lines:
as §1

The target in assay [3] is MAP kinase-interacting serine/threonine-protein kinase 2 (Homo sapiens) (UniProt Q9HBH9). Description: Inhibition of MNK2 assessed as residual activity at 0.1 uM by Cherenkov counting relative to control in presence of 50 uM ATP. In a few lines: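 Single-concentration selectivity screen at 0.1 μM against a panel of 76 protein kinases. Each kinase was run at an ATP level approximating its Km for ATP. Output is mean residual activity as % of the control assay without compound, n = 3 ± SD.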
MAP kinase-interacting serine/threonine-protein kinase 2 (Homo sapiens), sequence (Q9HBH9 whole entry, looked up): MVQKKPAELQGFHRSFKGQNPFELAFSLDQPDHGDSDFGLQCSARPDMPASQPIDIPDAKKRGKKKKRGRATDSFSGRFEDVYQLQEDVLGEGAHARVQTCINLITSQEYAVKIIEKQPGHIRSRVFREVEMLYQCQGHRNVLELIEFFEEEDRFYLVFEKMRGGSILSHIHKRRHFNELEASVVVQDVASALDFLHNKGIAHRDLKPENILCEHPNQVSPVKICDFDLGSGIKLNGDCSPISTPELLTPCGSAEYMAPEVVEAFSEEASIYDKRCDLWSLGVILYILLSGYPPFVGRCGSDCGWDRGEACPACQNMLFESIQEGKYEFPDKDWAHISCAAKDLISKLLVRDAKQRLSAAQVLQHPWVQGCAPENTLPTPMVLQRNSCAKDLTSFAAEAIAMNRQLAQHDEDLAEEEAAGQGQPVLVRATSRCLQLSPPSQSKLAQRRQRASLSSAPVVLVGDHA

The target in assay [4] is T1, Dual specificity tyrosine-phosphorylation-regulated kinase 2 (Homo sapiens) (UniProt Q92630).
T1 sequence (whole entry): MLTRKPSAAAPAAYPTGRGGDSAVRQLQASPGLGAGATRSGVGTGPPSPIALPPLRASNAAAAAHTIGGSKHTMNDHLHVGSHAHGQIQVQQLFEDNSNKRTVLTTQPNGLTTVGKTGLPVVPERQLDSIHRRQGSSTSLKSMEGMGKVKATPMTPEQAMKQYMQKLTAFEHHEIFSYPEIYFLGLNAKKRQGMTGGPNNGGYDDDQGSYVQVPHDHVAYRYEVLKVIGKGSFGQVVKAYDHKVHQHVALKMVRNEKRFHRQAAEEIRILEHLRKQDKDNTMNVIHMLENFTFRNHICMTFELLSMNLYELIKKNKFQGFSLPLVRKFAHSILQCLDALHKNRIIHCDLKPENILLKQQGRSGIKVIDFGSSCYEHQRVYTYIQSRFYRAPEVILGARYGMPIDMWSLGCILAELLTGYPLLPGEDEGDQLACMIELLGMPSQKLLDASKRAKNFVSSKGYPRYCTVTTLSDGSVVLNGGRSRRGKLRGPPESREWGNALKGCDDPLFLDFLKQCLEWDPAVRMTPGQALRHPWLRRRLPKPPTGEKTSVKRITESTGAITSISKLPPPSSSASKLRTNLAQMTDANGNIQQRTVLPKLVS
Description: Inhibition of DYRK2 assessed as residual activity at 0.1 uM by Cherenkov counting relative to control in presence of 50 uM ATP. In a few lines: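 Single-concentration screen at 0.1 µM across a panel of 76 protein kinases. Each kinase was run at an ATP concentration approximating its ATP Km. Results are % mean residual activity versus control assays without compound (n = 3 ± SD).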

The target of assay [5] is Serine/threonine-protein kinase N2 (Homo sapiens) (UniProt Q16513). Description: Inhibition of PRK2 assessed as residual activity at 10 uM by Cherenkov counting relative to control in presence of 5 uM ATP. In a few lines:
(§2)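 Single-concentration profiling at 10 μM in a 78-kinase panel. Kinase activity is expressed as a percentage of control assays run without compound.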

Assay [6] deals with T2, Serine/threonine-protein kinase Nek2 (Homo sapiens) (UniProt P51955).
T2 sequence (whole entry): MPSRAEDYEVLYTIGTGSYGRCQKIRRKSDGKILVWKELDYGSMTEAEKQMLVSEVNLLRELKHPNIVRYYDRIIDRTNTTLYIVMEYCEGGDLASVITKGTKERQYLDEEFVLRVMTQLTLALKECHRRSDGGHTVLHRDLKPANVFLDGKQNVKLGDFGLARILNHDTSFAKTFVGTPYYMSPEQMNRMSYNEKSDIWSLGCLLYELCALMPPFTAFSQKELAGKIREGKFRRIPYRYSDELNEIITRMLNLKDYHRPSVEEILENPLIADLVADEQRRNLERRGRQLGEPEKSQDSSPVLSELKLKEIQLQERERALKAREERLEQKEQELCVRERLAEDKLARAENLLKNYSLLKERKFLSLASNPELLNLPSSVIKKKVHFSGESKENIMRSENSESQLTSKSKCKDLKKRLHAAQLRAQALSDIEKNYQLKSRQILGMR
The assay is described as follows: Inhibition of NEK2a assessed as residual activity at 10 uM by Cherenkov counting relative to control in presence of 50 uM ATP.

Assay [7] has as its target T3, Inhibitor of nuclear factor kappa-B kinase subunit beta (Homo sapiens) (UniProt O14920).
T3 sequence (whole entry): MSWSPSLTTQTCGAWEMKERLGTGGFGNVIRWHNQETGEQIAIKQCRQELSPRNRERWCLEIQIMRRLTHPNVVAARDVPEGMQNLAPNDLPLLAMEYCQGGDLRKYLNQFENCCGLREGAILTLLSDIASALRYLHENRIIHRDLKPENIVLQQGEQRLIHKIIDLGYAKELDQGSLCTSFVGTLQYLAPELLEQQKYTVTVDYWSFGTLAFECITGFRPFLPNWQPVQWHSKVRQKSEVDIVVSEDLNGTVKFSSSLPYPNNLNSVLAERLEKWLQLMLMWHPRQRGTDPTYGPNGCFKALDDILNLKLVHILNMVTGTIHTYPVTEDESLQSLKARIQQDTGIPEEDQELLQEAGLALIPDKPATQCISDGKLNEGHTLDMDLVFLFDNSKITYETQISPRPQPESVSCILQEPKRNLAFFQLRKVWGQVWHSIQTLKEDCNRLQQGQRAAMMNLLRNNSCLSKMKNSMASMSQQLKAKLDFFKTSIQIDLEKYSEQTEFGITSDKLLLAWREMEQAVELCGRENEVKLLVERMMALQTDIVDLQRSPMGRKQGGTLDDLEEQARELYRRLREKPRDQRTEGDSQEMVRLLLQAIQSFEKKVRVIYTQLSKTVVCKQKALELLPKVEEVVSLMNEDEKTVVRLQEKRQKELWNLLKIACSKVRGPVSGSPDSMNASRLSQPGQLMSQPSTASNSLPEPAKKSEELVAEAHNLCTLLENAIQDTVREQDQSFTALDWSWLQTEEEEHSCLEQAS
The assay is described as follows: Inhibition of IKK-beta assessed as residual activity at 10 uM by Cherenkov counting relative to control in presence of 5 uM ATP. In a few lines:
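Single-point profiling at 10 µM in a panel of 78 protein kinases. Kinase activity is expressed as a percentage relative to control assays without compound.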

The target in assay [8] is Serine/threonine-protein kinase pim-3 (Homo sapiens) (UniProt Q86V86). The assay is described as follows: Inhibition of PIM3 assessed as residual activity at 10 uM by Cherenkov counting relative to control in presence of 20 uM ATP.
The target of assay [9] is Tyrosine-protein kinase SYK (Homo sapiens) (UniProt P43405). Description: Inhibition of SYK assessed as residual activity at 10 uM by Cherenkov counting relative to control in presence of 20 uM ATP. In outline: as §2
Assay [10] concerns the target Tyrosine-protein kinase Yes (Homo sapiens) (UniProt P07947). The assay is described as follows: Inhibition of YES1 assessed as residual activity at 10 uM by Cherenkov counting relative to control in presence of 20 uM ATP. In outline: as §2

Tyrosine-protein kinase Yes (Homo sapiens), sequence (P07947 2-543 limits assumed): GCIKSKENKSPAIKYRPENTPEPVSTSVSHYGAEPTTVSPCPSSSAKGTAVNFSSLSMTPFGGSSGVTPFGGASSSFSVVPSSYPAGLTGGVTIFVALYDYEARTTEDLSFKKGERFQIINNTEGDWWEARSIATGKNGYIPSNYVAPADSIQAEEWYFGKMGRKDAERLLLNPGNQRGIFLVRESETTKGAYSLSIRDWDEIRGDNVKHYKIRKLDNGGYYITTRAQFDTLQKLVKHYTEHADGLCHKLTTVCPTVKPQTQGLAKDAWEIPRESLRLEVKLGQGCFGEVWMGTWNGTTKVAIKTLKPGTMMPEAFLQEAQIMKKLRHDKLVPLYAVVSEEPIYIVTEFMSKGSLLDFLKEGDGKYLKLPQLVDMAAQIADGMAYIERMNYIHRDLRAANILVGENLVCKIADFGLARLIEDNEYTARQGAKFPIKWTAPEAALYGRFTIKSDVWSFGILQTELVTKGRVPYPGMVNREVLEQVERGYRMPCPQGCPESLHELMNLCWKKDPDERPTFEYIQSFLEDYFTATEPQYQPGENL
Serine/threonine-protein kinase N2 (Homo sapiens), sequence (Q16513 whole entry, looked up): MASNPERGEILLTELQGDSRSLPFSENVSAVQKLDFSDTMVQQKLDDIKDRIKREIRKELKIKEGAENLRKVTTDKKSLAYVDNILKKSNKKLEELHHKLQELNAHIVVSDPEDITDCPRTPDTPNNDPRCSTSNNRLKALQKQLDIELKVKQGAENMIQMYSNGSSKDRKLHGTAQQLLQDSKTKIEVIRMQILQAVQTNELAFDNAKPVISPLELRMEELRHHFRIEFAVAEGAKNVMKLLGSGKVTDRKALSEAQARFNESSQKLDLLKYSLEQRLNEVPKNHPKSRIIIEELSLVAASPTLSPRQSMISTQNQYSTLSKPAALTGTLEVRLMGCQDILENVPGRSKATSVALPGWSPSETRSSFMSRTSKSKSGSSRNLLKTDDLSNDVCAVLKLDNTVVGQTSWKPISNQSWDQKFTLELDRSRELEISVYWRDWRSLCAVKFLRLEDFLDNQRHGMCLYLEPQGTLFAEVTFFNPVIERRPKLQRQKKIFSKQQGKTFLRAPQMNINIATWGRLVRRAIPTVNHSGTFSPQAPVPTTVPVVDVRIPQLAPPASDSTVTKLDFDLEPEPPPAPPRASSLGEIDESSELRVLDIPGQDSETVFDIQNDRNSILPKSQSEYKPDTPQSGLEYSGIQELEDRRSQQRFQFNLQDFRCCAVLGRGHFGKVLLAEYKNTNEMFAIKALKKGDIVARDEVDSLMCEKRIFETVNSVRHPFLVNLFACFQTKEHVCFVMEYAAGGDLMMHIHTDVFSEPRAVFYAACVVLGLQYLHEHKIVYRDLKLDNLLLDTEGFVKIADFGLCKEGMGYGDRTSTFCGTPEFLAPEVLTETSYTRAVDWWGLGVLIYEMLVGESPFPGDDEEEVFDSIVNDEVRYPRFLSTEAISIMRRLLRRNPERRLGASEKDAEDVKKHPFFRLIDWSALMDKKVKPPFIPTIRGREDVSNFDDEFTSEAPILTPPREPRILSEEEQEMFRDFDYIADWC

For `COc1ccc(/C=C/C(=O)Nc2cc(-c3[nH]c(SC)nc3-c3ccc(F)cc3)ccn2)c(OC)c1`, the Activity in assay [1] was found to be 24%; in [2] it was 95%; in [3] it was 85%; in [4], 82%.
For `CC(C)c1onc(-c2ccc(F)cc2)c1-c1ccncc1`, the Activity is 88% in assay [5]; 98% in [6]; 103% in assay [7]; 81% in [8]; 131% in assay [9]; 82% in [10].
For the compound `CC(C)c1noc(-c2ccc(F)cc2)c1-c1ccncc1`, the Activity in assay [5] stood at 98%; in assay [6] it was 96%; in assay [7] it was 103%; in assay [8], 78%; in [9], 114%; in assay [10], 101%.
On to `COc1ccc(/C=C/C(=O)Nc2cc(-c3[nH]c([S+](C)[O-])nc3-c3ccc(F)cc3)ccn2)c(OC)c1` (stereo not given), for which the Activity in [1] was found to be 14%; in assay [2] it was 96%; in assay [3], 88%; in [4] it was 101%.

Values taken from ChEMBL document CHEMBL1155278, “3,4-Diaryl-isoxazoles and -imidazoles as potent dual inhibitors of p38alpha mitogen activated protein kinase and casein kinase 1delta” (J Med Chem, 2009).
